Results as given in ChEMBL document CHEMBL1121868, “Synthesis and biological effects of acyclic pyrimidine nucleoside analogues” (J Med Chem, 1981).

What was measured:
Type in all cases: functional, organism-based
Escherichia coli [1] = assay: In vitro inhibition of Escherichia coli K-12 growth.
Escherichia coli [2] = assay: In vitro concentration required for growth inhibition of Escherichia coli K-12 strain resistant to 10e-3 M 5-flourouracil
Summary of the method: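 In vitro growth assay on an E. coli K-12 strain resistant to 10^-3 M 5-fluorouracil. IC50 is the concentration giving 50% inhibition of E. coli K-12 growth. The growth procedure follows earlier published methods.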

Escherichia coli [3] = assay: In vitro concentration required for growth inhibition of 5-fluorouracil resistant strain of Escherichia coli in presence of 2'-deoxycytidine metabolite at 10e-3 M concentration.
Escherichia coli [4] = assay: In vitro concentration required for growth inhibition of 5-fluorouracil resistant strain of Escherichia coli in presence of 2'-deoxyuridine metabolite at 10e-3 M concentration.
Escherichia coli [5] = assay: In vitro concentration required for growth inhibition of 5-fluorouracil resistant strain of Escherichia coli in presence of thymidine metabolite at 10e-3 M concentration.
Escherichia coli [6] = assay: In vitro concentration required for growth inhibition of 5-fluorouracil resistant strain of Escherichia coli in presence of uridine metabolite at 10e-3 M concentration.
Escherichia coli [7] = assay: In vitro concentration required for growth inhibition of 5-fluorouracil resistant strain of Escherichia coli in presence of thymine metabolite at 10e-3 M concentration.
Escherichia coli [8] = assay: In vitro concentration required for growth inhibition of 5-fluorouracil resistant strain of Escherichia coli in presence of cytosine metabolite at 10e-3 M concentration.
Escherichia coli [9] = assay: In vitro concentration required for growth inhibition of 5-fluorouracil resistant strain of Escherichia coli in presence of cytidine metabolite at 10e-3 M concentration.
Escherichia coli [10] = assay: In vitro concentration required for growth inhibition of 5-fluorouracil resistant strain of Escherichia coli in presence of uracil metabolite at 10e-3 M concentration.

Row | SMILES | IC50 (Escherichia coli [1]) [µM] | also measured
1 | Nc1ccn(COCCOC(=O)c2ccccc2)c(=O)n1 | 900 | –
2 | O=C(OCCOCn1ccc(=O)[nH]c1=O)c1ccccc1 | 100 | –
3 | CC(=O)Nc1ccn(COCCO)c(=O)n1 | > 1000 | –
4 | CN(C)c1ccn(C)c(=O)n1 | 80 | –
5 | Cc1cn(COCCOC(=O)c2ccccc2)c(=O)[nH]c1=O | 860 | –
6 | Cn1ccc(=O)n(C)c1=O | 15 | –
7 | O=C(OCCOCn1cc(F)c(=O)[nH]c1=O)c1ccccc1 | 9 | IC50 (Escherichia coli [2]): 180 µM
8 | Cc1cn(COCCN)c(=O)[nH]c1=O | 310 | –
9 | CC(=O)Nc1ccn(COCCN=[N+]=[N-])c(=O)n1 | > 1000 | –
10 | O=c1ccn(COCCO)c(=O)[nH]1 | 320 | –
11 | CC(=O)Nc1ccn(COCCOC(=O)Oc2ccccc2)c(=O)n1 | > 1000 | –
12 | Cc1cn(COCCN=[N+]=[N-])c(=O)[nH]c1=O | 250 | –
13 | Cc1cn(COCCO)c(=O)[nH]c1=O | > 1000 | –
14 | COc1ccn(C)c(=O)n1 | 61 | –
15 | O=c1[nH]c(=O)n(COCCO)cc1F | 1.2 | IC50 (Escherichia coli [3]): 9.5 µM; IC50 (Escherichia coli [4]): 370 µM; IC50 (Escherichia coli [5]): 1000 µM; IC50 (Escherichia coli [6]): 240 µM; IC50 (Escherichia coli [7]): 730 µM; IC50 (Escherichia coli [2]): 4.2 µM; IC50 (Escherichia coli [8]): 7.4 µM; IC50 (Escherichia coli [9]): 9.1 µM; IC50 (Escherichia coli [10]): 8.4 µM
16 | CC(C)n1ccc(N)nc1=O | > 1000 | –
17 | [N-]=[N+]=NCCOCn1ccc(N)nc1=O | 440 | –
18 | Nc1ccn(COCCO)c(=O)n1 | 87 | –
19 | NCCOCn1ccc(N)nc1=O | > 1000 | –
20 | NC(=O)OCCOCn1ccc(N)nc1=O | 910 | –
21 | CC(=O)C(C)n1ccc(N)nc1=O (configuration not stated) | 560 | –
22 | CCCCCCC(C(C)=O)n1ccc(N)nc1=O (configuration not stated) | 30 | –
